Experimental data reported in EPA's CvTdb concentration-time database.
Where “and” joins values, the source holds several entries; their conditions need not be identical. Identical values can stand only once.

What was measured:
rat [1] = experiment: concentration in blood after dosing; conditions: dosed: halothane, 50000 ppm, dermal, duration: 4 hr, male, F344
rat [2] = experiment: concentration in blood after dosing; conditions: dosed: halothane, 50000 ppm, dermal, duration: 4 hr, male, F344; remark: listed apart in the source
rat [3] = experiment: concentration in blood after dosing; conditions: dosed: halothane, 50000 ppm, dermal, duration: 4 hr, male, F344; remark: listed apart in the source
rat [4] = experiment: concentration in blood after dosing; conditions: dosed: halothane, 50000 ppm, dermal, duration: 4 hr, male, F344; remark: listed apart in the source
Rat [5] = experiment: concentration in plasma after dosing; conditions: dosed: Tamoxifen citrate, 0.3 mg/kg, iv, Male, Sprague-Dawley
Rat [6] = experiment: concentration in plasma after dosing; conditions: dosed: Tamoxifen citrate, 0.3 mg/kg, iv, Male, Sprague-Dawley; remark: listed apart in the source
Rat [7] = experiment: concentration in plasma after dosing; conditions: dosed: Tamoxifen citrate, 0.3 mg/kg, iv, Female, Sprague-Dawley
Rat [8] = experiment: concentration in plasma after dosing; conditions: dosed: Tamoxifen citrate, 0.3 mg/kg, iv, Female, Sprague-Dawley; remark: listed apart in the source
Rat [9] = experiment: concentration in plasma after dosing; conditions: dosed: Tamoxifen citrate, 0.3 mg/kg, iv, Male, Sprague-Dawley; remark: listed apart in the source
Rat [10] = experiment: concentration in plasma after dosing; conditions: dosed: Tamoxifen citrate, 0.3 mg/kg, iv, Male, Sprague-Dawley; remark: listed apart in the source
Rat [11] = experiment: concentration in plasma after dosing; conditions: dosed: Tamoxifen citrate, 0.3 mg/kg, iv, Female, Sprague-Dawley; remark: listed apart in the source
Rat [12] = experiment: concentration in plasma after dosing; conditions: dosed: Tamoxifen citrate, 0.3 mg/kg, iv, Sprague-Dawley
Rat [13] = experiment: concentration in plasma after dosing; conditions: dosed: Tamoxifen citrate, 0.3 mg/kg, iv, Female, Sprague-Dawley; remark: listed apart in the source
human = experiment: negative times count back from the end of exposure; conditions: dosed: toluene, 200 mg/m^3, inhalation, duration: 2 hr, male
How it was run: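 A PubMed search, classifier screening and manual review identified published in vivo toxicokinetic studies, which together with two structured collections supplied concentration-versus-time and amount-versus-time points. Points were mostly digitised from plot screenshots with WebPlotDigitizer, otherwise copied from tables. Dose, route, subject details and medium were hand-curated from each paper, and sampling and analytical methods are those of the sources, often unreported.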

FC(F)(F)C(Cl)Br (stereo not given) [halothane]
concentration in blood [ng/mL]
Conditions | 0.5 h | 1 h | 2 h | 3 h | 4 h
rat [1] | 3130 | 4930 | 5210 | 5410 | 7710
rat [2] | 1420 | 2310 | 2600 | 3360 | 2720
rat [3] | 623 | 2040 | 2110 | 2720 | 2190
rat [4] | 1300 | – | 3220 | 3020 | 2520

CC/C(=C(\c1ccccc1)c1ccc(OCCN(C)C)cc1)c1ccccc1 [Tamoxifen, free base]
concentration in plasma [ng/mL]
Conditions | Rat [5] | Rat [6] | Rat [7] | Rat [8] | Rat [9] | Rat [10] | Rat [11] | Rat [13]
0.25 h | 17.9 | – | 19.2 | 10.6 | 27.8 | 23.4 | – | 9.8
0.5 h | 14 | – | 16.9 | 11.7 | 21.3 | 17.5 | – | 7.72
1 h | 9.45 | 5.39 | 12.4 | 7.86 | 12.5 | 11.1 | 11.8 | 6.48
2 h | 5.39 | 5.6 | 8.82 | 6.98 | 7.97 | 6.63 | 6.28 | 6.85
4 h | 13 | 5.43 | 4.36 | 4.36 | 4.45 | 4.12 | 4.6 | 5.08
8 h | – | 4.84 | – | – | – | – | – | –

concentration in plasma, Rat [12]
Conditions | 0.25 h | 0.5 h | 1 h | 2 h | 4 h | 8 h
Female | 7.64 ng/mL and 17.2 ng/mL | 7.57 ng/mL and 13.4 ng/mL | 5.28 ng/mL | – | – | –
Male | 7.83 ng/mL | 8.42 ng/mL | 5.43 ng/mL | 4.66 ng/mL | 5.32 ng/mL | 5.19 ng/mL

O=C(O)CNC(=O)c1ccccc1 [hippuric acid]
human
Conditions | amount in urine after dosing [µmol/min]
3.981 h | 2.61
7.978 h | 0.699
12.06 h | 0.451
20.04 h | 0.258

Conditions | amount in urine after dosing [µmol/min]
human, -49 s, during exposure | 4.88
